Measurements taken from ChEMBL document CHEMBL1649407, “Part I: Synthesis, cancer chemopreventive activity and molecular docking study of novel quinoxaline derivatives” (Eur J Med Chem, 2011).

Assays:
[1] = Cytotoxicity against human Raji cells assessed as cell viability at 1000 molar ratio by trypan blue staining method
[2] = system: Mus musculus; experiment: Inhibition of DMBA-initiated/TPA-promoted carcinogenesis in ICR mouse assessed as mouse bearing papillomas at 85 nmol administered 1 hr before TPA treatment measured after 11 weeks by two-stage carcinogenesis test; assay type: functional; design: scale not given: the % may be the effect or the level left
Summary of the method: (§1)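 Female SPF ICR mice, 6 weeks old, 15 per group, backs shaved. Initiation: topical DMBA (390 nmol) in 0.1 mL acetone. Promotion began one week later: TPA (1.7 nmol) in 0.1 mL acetone, twice weekly. Test compound (85 nmol) in 0.1 mL acetone applied topically 1 h before each promotion. Papilloma-bearing mice and papillomas per mouse scored weekly for 20 weeks. Tumor type confirmed histologically. Student's t-test.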

[3] = system: Mus musculus; experiment: Inhibition of DMBA-initiated/TPA-promoted carcinogenesis in ICR mouse assessed as mouse bearing papillomas at 85 nmol administered 1 hr before TPA treatment measured after 6 weeks by two-stage carcinogenesis test; assay type: functional; design: scale not given: the % may be the effect or the level left; summary of the method: as §1
[4] = system: Mus musculus; experiment: Inhibition of DMBA-initiated/TPA-promoted carcinogenesis in ICR mouse assessed as mouse bearing papillomas at 85 nmol administered 1 hr before TPA treatment measured after 8 weeks by two-stage carcinogenesis test; assay type: functional; design: scale not given: the % may be the effect or the level left; summary of the method: as §1
[5] = system: Mus musculus; experiment: Inhibition of DMBA-initiated/TPA-promoted carcinogenesis in ICR mouse assessed as mouse bearing papillomas at 85 nmol administered 1 hr before TPA treatment measured after 15 weeks by two-stage carcinogenesis test; assay type: functional; design: scale not given: the % may be the effect or the level left; summary of the method: as §1
[6] = system: Mus musculus; experiment: Inhibition of DMBA-initiated/TPA-promoted carcinogenesis in ICR mouse assessed as mouse bearing papillomas at 85 nmol administered 1 hr before TPA treatment measured after 18 weeks by two-stage carcinogenesis test; assay type: functional; design: scale not given: the % may be the effect or the level left; summary of the method: as §1
[7] = system: Mus musculus; experiment: Inhibition of DMBA-initiated/TPA-promoted carcinogenesis in ICR mouse assessed as mouse bearing papillomas at 85 nmol administered 1 hr before TPA treatment measured after 4 weeks by two-stage carcinogenesis test; assay type: functional; design: scale not given: the % may be the effect or the level left; summary of the method: as §1
[8] = system: Mus musculus; experiment: Inhibition of DMBA-initiated/TPA-promoted carcinogenesis in ICR mouse assessed as mouse bearing papillomas at 85 nmol administered 1 hr before TPA treatment measured after 19 weeks by two-stage carcinogenesis test; assay type: functional; design: scale not given: the % may be the effect or the level left; summary of the method: as §1
[9] = system: Mus musculus; experiment: Toxicity in topically treated ICR mouse assessed as lesional damage; assay type: organism-based; settings: in vivo, topical_or_ocular
Summary of the method: (§2)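 Treated areas of shaved back skin were inspected during the DMBA/TPA two-stage study, where test compound (85 nmol in acetone) was applied topically before each twice-weekly TPA promotion. Scored for lesional damage and for inflammation (edema, erosion, ulcer).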

[10] = system: Mus musculus; experiment: Inhibition of DMBA-initiated/TPA-promoted carcinogenesis in ICR mouse assessed as mouse bearing papillomas at 85 nmol administered 1 hr before TPA treatment measured after 16 weeks by two-stage carcinogenesis test; assay type: functional; design: scale not given: the % may be the effect or the level left; summary of the method: as §1
[11] = system: Mus musculus; experiment: Inhibition of DMBA-initiated/TPA-promoted carcinogenesis in ICR mouse assessed as mouse bearing papillomas at 85 nmol administered 1 hr before TPA treatment measured after 1 week by two-stage carcinogenesis test; assay type: functional; design: scale not given: the % may be the effect or the level left; summary of the method: as §1
[12] = system: Mus musculus; experiment: Inhibition of DMBA-initiated/TPA-promoted carcinogenesis in ICR mouse assessed as mouse bearing papillomas at 85 nmol administered 1 hr before TPA treatment measured after 2 weeks by two-stage carcinogenesis test; assay type: functional; design: scale not given: the % may be the effect or the level left; summary of the method: as §1
[13] = system: Mus musculus; experiment: Inhibition of DMBA-initiated/TPA-promoted carcinogenesis in ICR mouse assessed as mouse bearing papillomas at 85 nmol administered 1 hr before TPA treatment measured after 9 weeks by two-stage carcinogenesis test; assay type: functional; design: scale not given: the % may be the effect or the level left; summary of the method: as §1
[14] = system: Mus musculus; experiment: Inhibition of DMBA-initiated/TPA-promoted carcinogenesis in ICR mouse assessed as mouse bearing papillomas at 85 nmol administered 1 hr before TPA treatment measured after 7 weeks by two-stage carcinogenesis test; assay type: functional; design: scale not given: the % may be the effect or the level left; summary of the method: as §1
[15] = system: Mus musculus; experiment: Inhibition of DMBA-initiated/TPA-promoted carcinogenesis in ICR mouse assessed as mouse bearing papillomas at 85 nmol administered 1 hr before TPA treatment measured after 14 weeks by two-stage carcinogenesis test; assay type: functional; design: scale not given: the % may be the effect or the level left; summary of the method: as §1
[16] = system: Mus musculus; experiment: Inhibition of DMBA-initiated/TPA-promoted carcinogenesis in ICR mouse assessed as mouse bearing papillomas at 85 nmol administered 1 hr before TPA treatment measured after 12 weeks by two-stage carcinogenesis test; assay type: functional; design: scale not given: the % may be the effect or the level left; summary of the method: as §1
[17] = system: Mus musculus; experiment: Inhibition of DMBA-initiated/TPA-promoted carcinogenesis in ICR mouse assessed as mouse bearing papillomas at 85 nmol administered 1 hr before TPA treatment measured after 17 weeks by two-stage carcinogenesis test; assay type: functional; design: scale not given: the % may be the effect or the level left; summary of the method: as §1
[18] = system: Mus musculus; experiment: Inhibition of DMBA-initiated/TPA-promoted carcinogenesis in ICR mouse assessed as mouse bearing papillomas at 85 nmol administered 1 hr before TPA treatment measured after 20 weeks by two-stage carcinogenesis test; assay type: functional; design: scale not given: the % may be the effect or the level left; summary of the method: as §1
[19] = system: Mus musculus; experiment: Inhibition of DMBA-initiated/TPA-promoted carcinogenesis in ICR mouse assessed as mouse bearing papillomas at 85 nmol administered 1 hr before TPA treatment measured after 10 weeks by two-stage carcinogenesis test; assay type: functional; design: scale not given: the % may be the effect or the level left; summary of the method: as §1
[20] = system: Mus musculus; experiment: Toxicity in topically treated ICR mouse assessed as inflammation; assay type: organism-based; settings: in vivo, topical_or_ocular; summary of the method: as §2
[21] = system: Mus musculus; experiment: Inhibition of DMBA-initiated/TPA-promoted carcinogenesis in ICR mouse assessed as mouse bearing papillomas at 85 nmol administered 1 hr before TPA treatment measured after 5 weeks by two-stage carcinogenesis test; assay type: functional; design: scale not given: the % may be the effect or the level left; summary of the method: as §1
[22] = organism: Mus musculus; experiment: Toxicity in ICR mouse assessed as change in body weight; assay type: organism-based; settings: in vivo
Summary of the method: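 Mice from the DMBA/TPA two-stage skin study received topical test compound in acetone before each TPA promotion. Body-weight gain was followed during the 20-week experiment. Food and water ad libitum, five mice per cage at 24 ± 2 °C.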

[23] = system: Mus musculus; experiment: Inhibition of DMBA-initiated/TPA-promoted carcinogenesis in ICR mouse assessed as mouse bearing papillomas at 85 nmol administered 1 hr before TPA treatment measured after 13 weeks by two-stage carcinogenesis test; assay type: functional; design: scale not given: the % may be the effect or the level left; summary of the method: as §1
[24] = system: Mus musculus; experiment: Inhibition of DMBA-initiated/TPA-promoted carcinogenesis in ICR mouse assessed as mouse bearing papillomas at 85 nmol administered 1 hr before TPA treatment measured after 3 weeks by two-stage carcinogenesis test; assay type: functional; design: scale not given: the % may be the effect or the level left; summary of the method: as §1

In the case of `CCOC(=O)Cn1c(=O)c(N/N=C/c2ccccc2)nc2ccccc21`, the viability at 1000 molar ratio ([1]; Raji cells) is reported as 60%.
For `N#Cc1c(-c2ccc(O)cc2)nc(Sc2nc3ccccc3nc2Cl)[nH]c1=O`, the viability at 1000 molar ratio ([1]; Raji cells) was 60%.
`C=CCn1c(=O)c(N/N=C/c2ccccc2OC)nc2ccccc21` gave a viability at 1000 molar ratio ([1]; Raji cells) of 60%.
Work on `O=c1[nH]c2ccccc2nc1N/N=C/c1ccccc1` yielded a viability at 1000 molar ratio ([1]; Raji cells) of 60%.
`C=CCN(/N=C/c1ccccc1OC)c1nc2ccccc2n(CC=C)c1=O` gave an Activity [2] of 26.6%, an Activity [3] of 0% and an Activity [4] of 13.3%. For the same compound, the Activity [5] was 60%, the Activity [6] was 80% and the Activity [7] was 0%. For the same compound, the Activity [8] was 86.6%, the Activity [9] was “Non-toxic” and the Activity [10] was 66.6%. For the same compound, the viability at 1000 molar ratio ([1]; Raji cells) was 60%, the Activity [11] was 0% and the Activity [12] was 0%. It also gave an Activity [13] of 13.3%, an Activity [14] of 0% and an Activity [15] of 60%. For the same compound, the Activity [16] was 33.3%, the Activity [17] was 73.3% and the Activity [18] was 86.6%. For the same compound, the Activity [19] was 20%, the Activity [20] was “Non-toxic” and the Activity [21] was 0%. For the same compound, the Activity [22] was “Non-toxic”, the Activity [23] was 46.6% and the Activity [24] was 0%.
With `O=c1[nH]c2ccccc2nc1Cl` the viability at 1000 molar ratio ([1]; Raji cells) was 50%.
Compound `Clc1nc2ccccc2nc1Sc1nc2ccccc2[nH]1` has a viability at 1000 molar ratio ([1]; Raji cells) of 60%.
With `N#Cc1c(-c2ccc(F)cc2)nc(Sc2nc3ccccc3nc2Cl)[nH]c1=O` the viability at 1000 molar ratio ([1]; Raji cells) was 60%.
In the case of `C=CCn1c(=O)c(N/N=C/c2ccccc2)nc2ccccc21`, the viability at 1000 molar ratio ([1]; Raji cells) is reported as 60%.
`Nc1nc2ccccc2[nH]c1=O` showed a viability at 1000 molar ratio ([1]; Raji cells) of 60%.
`CCOC(=O)Cn1c(=O)c(N/N=C/c2ccccc2OC)nc2ccccc21` showed a viability at 1000 molar ratio ([1]; Raji cells) of 60%.
Compound `c1ccc2nc3c(nc2c1)nc1ccccn13` has a viability at 1000 molar ratio ([1]; Raji cells) of 60%.
Work on `NNc1nc2ccccc2[nH]c1=O` yielded a viability at 1000 molar ratio ([1]; Raji cells) of 60%.
For `Clc1nc2ccccc2nc1SCc1nc2ccccc2[nH]1`, the viability at 1000 molar ratio ([1]; Raji cells) was 60%.
In the case of `Clc1nc2ccccc2nc1Cl`, the viability at 1000 molar ratio ([1]; raji) is reported as 50%.
`COc1ccccc1/C=N/Nc1nc2ccccc2[nH]c1=O` showed a viability at 1000 molar ratio ([1]; Raji cells) of 60%.
Compound `Oc1nc2ccccc2nc1O` has a viability at 1000 molar ratio ([1]; Raji cells) of 60%.
`N#Cc1c(-c2ccccc2)nc(Sc2nc3ccccc3nc2Cl)[nH]c1=O` gave a viability at 1000 molar ratio ([1]; Raji cells) of 60%.
`CCOC(=O)CN(/N=C/c1ccccc1OC)c1nc2ccccc2n(CC(=O)OCC)c1=O` gave a viability at 1000 molar ratio ([1]; Raji cells) of 60%.
For `c1ccc2nc3c(nc2c1)[nH]c1cccc[n+]13`, the viability at 1000 molar ratio ([1]; Raji cells) was 60%.
